Activity calls are given as the source filed them. The calls are words filed in the database; no cut-off is given here. Starred links: 1 amine or outer side, 2 acyl side, 3 side chain; linkers in the order of their positions; H or OH if unused. Positions of bridges follow the written chain, without caps; N, C: chain ends. Non-standard residues stand in square brackets, D forms with d. Residues, ends and D or L forms follow the SMILES beside them. Chains are numbered I, II in the order given. *: point of attachment. X1 = CCCCCCCCCCCCCCCC(=O)NCCCN1C(=O)CC(*)C1=O; X3 = N[C@@H](Cc1ccccc1)CN(CC(=O)[*:2])[*:1]; X2 = O=C1CC([*:1])C(=O)N1CCCC(=O)[*:2]
Legend:
Format in all cases: cell-based
Nociceptin receptor [1] = molecular target: T1, Nociceptin receptor (Homo sapiens, UniProt P41146); assay: Agonist activity at NOP (unknown origin) […] assessed as induction of beta-arrestin2 activation incubated for 15 mins by BRET assay
Nociceptin receptor [2] = molecular target: T1, Nociceptin receptor; assay: Agonist activity at NOP (unknown origin) expressed in HEK293 cell membranes co-expressing Gbeta1-RGFP protein assessed as induction of G protein activation incubated for 15 mins by BRET assay
How it was run: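 Membranes (3 μg protein) from HEK293 cells stably co-expressing NOP-RLuc and Gβ1-RGFP, in DPBS. Coelenterazine 5 μM final; ligands in PBS–BSA 0.01%. BRET ratio (RGFP 510 nm / RLuc 460 nm) read 15 min after agonist, room temperature. Values are vehicle-subtracted stimulated BRET ratio. Mean of five experiments in duplicate.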

Nociceptin receptor [3] = molecular target: T1, Nociceptin receptor; assay: Antagonist activity at NOP (unknown origin) expressed in HEK293 cell membranes co-expressing Gbeta1-RGFP protein assessed as reduction in N/OFQ(1-13)-NH2-induced induction of G protein activation pre-incubated for 15 mins before stimulation with N/OFQ(1-13)-NH2 for 15 mins by BRET assay; details: read-out: pA2 (converted)
Nociceptin receptor [4] = molecular target: T1, Nociceptin receptor; assay: Antagonist activity at NOP (unknown origin) expressed in HEK293 cell membranes co-expressing beta-arrestin2-RGFP protein assessed as reduction in N/OFQ(1-13)-NH2-induced induction of beta-arrestin2 activation pre-incubated for 15 mins before stimulation with N/OFQ(1-13)-NH2 for 15 mins by BRET assay; details: read-out: pA2 (converted)
[5] = molecular target: T2, Delta-type opioid receptor (Homo sapiens, UniProt P41143); assay: Agonist activity at DOP (unknown origin) expressed in SH-SY5Y cell membranes co-expressing Gbeta1-RGFP protein assessed as induction of G protein activation incubated for 15 mins by BRET assay
How it was run: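 Membranes (3 μg protein) from SH-SY5Y cells stably co-expressing delta-RLuc and Gβ1-RGFP, in DPBS. Ligands in PBS–BSA 0.01%, coelenterazine 5 μM final, room temperature. BRET ratio (RGFP 510 nm/RLuc 460 nm CPS minus vehicle) read 15 min after agonist. Efficacy relative to deltorphin A run on every plate; CR versus deltorphin A EC50. Five experiments in duplicate.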

Mu-type opioid receptor [6] = molecular target: T3, Mu-type opioid receptor (Homo sapiens, UniProt P35372); assay: Agonist activity at MOP (unknown origin) expressed in SH-SY5Y cell membranes co-expressing Gbeta1-RGFP protein assessed as induction of G protein activation incubated for 15 mins by BRET assay
Mu-type opioid receptor [7] = molecular target: T3, Mu-type opioid receptor; assay: Agonist activity at MOP (unknown origin) expressed in SH-SY5Y cell membranes co-expressing beta-arrestin2-RGFP protein assessed as induction of beta-arrestin2 activation incubated for 15 mins by BRET assay
[8] = molecular target: T2, Delta-type opioid receptor; assay: (§1) Bias factor, selectivity for agonist activity at DOP (unknown origin) expressed in SH-SY5Y cell membranes co-expressing beta-arrestin2-RGFP protein assessed as induction of beta-arrestin2 activation to agonist activity at NOP (unknown origin) expressed in SH-SY5Y cell membranes co-expressing Gbeta1-RGFP protein assessed as induction of G protein activation
How it was run: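 Concentration–response curves from delta G protein (membrane) and β-arrestin 2 (whole cell) BRET assays fitted to the Black–Leff operational model. Bias factor = Δlog(τ/KA) G protein minus Δlog(τ/KA) β-arrestin 2, with deltorphin A as the unbiased reference. Mean of at least five experiments, with 95% confidence limits.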

[9] = molecular target: T2, Delta-type opioid receptor; assay: Agonist activity at DOP (unknown origin) expressed in SH-SY5Y cell membranes co-expressing beta-arrestin2-RGFP protein assessed as induction of beta-arrestin2 activation incubated for 15 mins by BRET assay
How it was run: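 Whole SH-SY5Y cells stably co-expressing delta-RLuc and β-arrestin 2-RGFP, plated 24 h earlier (100,000 cells/well), in PBS with MgCl2 0.5 mM and CaCl2 0.9 mM. Coelenterazine 5 μM final added 15 min before reading. BRET ratio read 15 min after agonist at room temperature. Efficacy and CR relative to deltorphin A. Five experiments in duplicate.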

Nociceptin receptor [10] = molecular target: T1, Nociceptin receptor; assay: as §1, with “NOP” for “DOP”, “HEK293” for “SH-SY5Y”
How it was run: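 Concentration–response curves in the NOP G protein and β-arrestin 2 BRET assays were fitted to the Black–Leff operational model. Mean of at least five experiments with 95% confidence limits.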

T1 sequence (P41146 whole entry): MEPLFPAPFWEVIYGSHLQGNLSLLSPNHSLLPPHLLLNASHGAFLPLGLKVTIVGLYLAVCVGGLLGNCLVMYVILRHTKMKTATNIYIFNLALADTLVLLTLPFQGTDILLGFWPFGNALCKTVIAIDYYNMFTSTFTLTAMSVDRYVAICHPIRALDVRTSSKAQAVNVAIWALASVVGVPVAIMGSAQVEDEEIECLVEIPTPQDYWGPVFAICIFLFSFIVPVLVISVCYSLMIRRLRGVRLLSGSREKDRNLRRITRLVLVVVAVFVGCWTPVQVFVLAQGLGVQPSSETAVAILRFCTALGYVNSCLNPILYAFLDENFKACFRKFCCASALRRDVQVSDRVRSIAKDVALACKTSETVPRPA
T2 sequence (P41143 whole entry): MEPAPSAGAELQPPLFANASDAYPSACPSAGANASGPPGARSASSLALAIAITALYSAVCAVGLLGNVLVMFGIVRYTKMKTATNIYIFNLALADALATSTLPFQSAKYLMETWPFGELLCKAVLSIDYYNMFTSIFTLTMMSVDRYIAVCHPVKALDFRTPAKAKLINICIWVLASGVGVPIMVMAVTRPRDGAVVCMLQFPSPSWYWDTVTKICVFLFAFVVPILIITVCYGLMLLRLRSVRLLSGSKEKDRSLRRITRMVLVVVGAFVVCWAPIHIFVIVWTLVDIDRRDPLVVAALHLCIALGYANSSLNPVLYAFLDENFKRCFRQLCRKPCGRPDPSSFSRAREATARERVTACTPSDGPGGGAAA
T3 sequence (P35372 whole entry): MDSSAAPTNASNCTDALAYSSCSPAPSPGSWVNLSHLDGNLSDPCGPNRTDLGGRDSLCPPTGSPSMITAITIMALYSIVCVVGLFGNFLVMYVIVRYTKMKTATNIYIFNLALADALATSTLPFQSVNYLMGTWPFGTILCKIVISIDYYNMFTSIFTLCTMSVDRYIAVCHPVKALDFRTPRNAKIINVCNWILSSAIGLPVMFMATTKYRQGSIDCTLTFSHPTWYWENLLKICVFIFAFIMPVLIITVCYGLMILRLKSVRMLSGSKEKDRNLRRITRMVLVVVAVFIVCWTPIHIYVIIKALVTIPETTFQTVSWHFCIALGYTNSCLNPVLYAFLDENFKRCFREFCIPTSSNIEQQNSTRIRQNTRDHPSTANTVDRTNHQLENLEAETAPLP

Structure (SMILES) | pEC50 (Nociceptin receptor [1]; HEK293) | EC50 (Nociceptin receptor [2]) [nM] | Kb (Nociceptin receptor [3]) [nM] | Kb (Nociceptin receptor [4]) [nM] | EC50 [5] [nM] | EC50 (Mu-type opioid receptor [6]) [nM] | EC50 (Mu-type opioid receptor [7]) [nM] | Selectivity ratio [8] | EC50 [9] [nM] | Selectivity Index (Nociceptin receptor [10]) | EC50 (Nociceptin receptor [1]) [nM]
C[C@H](NC(=O)CNC(=O)[C@@H](NC(=O)[C@H](Cc1ccccc1)NC(=O)CNC(=O)CNC[C@@H](N)Cc1ccccc1)[C@@H](C)O)C(=O)N[C@@H](CCCN=C(N)N)C(=O)N[C@@H](CCCCN)C(=O)N[C@@H](CO)C(=O)N[C@@H](C)C(=O)N[C@@H](CCCN=C(N)N)C(=O)N[C@@H](CCCCN)C(N)=O (H-[X3]GFTGARKSARK-NH2) | inactive | 8.91 | 5.89 | 14.8 | – | – | – | – | – | – | –
CCCCCCCCCCCCCCCC(=O)NCCCN1C(=O)CC(SC[C@H](NC(=O)[C@H](CC(=O)O)NC(=O)[C@H](CCSC)NC(=O)[C@H](CC(C)C)NC(=O)[C@H](Cc2c[nH]cn2)NC(=O)[C@H](Cc2ccccc2)NC(=O)[C@@H](CCSC)NC(=O)[C@@H](N)Cc2ccc(O)cc2)C(N)=O)C1=O (some centres undefined) (H-Y[dM]FHLMDC(X1)-NH2) | – | – | – | – | 2.04 | 51.3 | 38 | 1.06 | 22.4 | – | –
CCCCCCCCCCCCCCCC(=O)NCCCN1C(=O)CC(SC[C@H](NC(=O)[C@H](CC(C)C)NC(=O)[C@H](Cc2ccccc2)NC(=O)CNC(=O)CNC(=O)[C@@H](N)Cc2ccc(O)cc2)C(N)=O)C1=O (some centres undefined) (H-YGGFLC(X1)-NH2) | – | – | – | – | 8.13 | 4.07 | 229 | 1.7 | 132 | – | –
CSCC[C@H](NC(=O)[C@H](CC(C)C)NC(=O)[C@H](Cc1c[nH]cn1)NC(=O)[C@H](Cc1ccccc1)NC(=O)[C@@H](CCSC)NC(=O)[C@@H](N)Cc1ccc(O)cc1)C(=O)N[C@@H](CC(=O)O)C(=O)O (H-Y[dM]FHLMD-OH) | – | – | – | – | 26.3 | – | – | 0 | 14.8 | – | –
C[C@H](NC(=O)CCCN1C(=O)CC(SC[C@H](NC(=O)[C@H](CCCCN)NC(=O)[C@H](CCCNC(=N)N)NC(=O)[C@H](C)NC(=O)[C@H](CO)NC(=O)[C@H](CCCCN)NC(=O)[C@H](CCCNC(=N)N)NC(=O)[C@H](C)NC(=O)CNC(=O)[C@@H](NC(=O)[C@H](Cc2ccccc2)NC(=O)CNC(=O)CNC(=O)[C@@H](N)Cc2ccccc2)[C@@H](C)O)C(N)=O)C1=O)C(=O)N[C@@H](CCCCN)C(=O)N[C@@H](C)C(=O)N[C@@H](CCCCN)C(=O)N[C@@H](C)C(=O)N[C@@H](CCCCN)C(=O)N[C@@H](C)C(=O)N[C@@H](CCCCN)C(=O)N[C@@H](C)C(=O)N[C@@H](CCCCN)C(=O)N[C@@H](C)C(=O)N[C@@H](CCCCN)C(N)=O (some centres undefined) (I: H-FGGFTGARKSARKC-NH2 / II: AKAKAKAKAKAK-NH2; linker I:14-II:N via X2) | – | 0.794 | – | – | – | – | – | – | – | 1.18 | 17.4
CCCCCCCCCCCCCCCC(=O)NCCCN1C(=O)CC(SC[C@H](NC(=O)[C@H](CO)NC(=O)[C@@H]2CCCN2C(=O)[C@H](Cc2ccc(O)cc2)NC(=O)CNC(=O)[C@H](Cc2ccccc2)NC(=O)[C@@H](C)NC(=O)[C@@H](N)Cc2ccc(O)cc2)C(N)=O)C1=O (some centres undefined) | – | – | – | – | 58.9 | 1.45 | 11 | – | 617 | – | –
